Source: ChEMBL document CHEMBL4196132, “Alkaloids with Immunosuppressive Activity from the Bark of Pausinystalia yohimbe” (J Nat Prod, 2018)
Calls of active or inactive are those of the source. No cut-off for these calls is given here.

Experiments:
Format in all cases: functional, cell-based
HT-29 = test: Cytotoxicity against human HT-29 cells assessed as reduction in cell viability at 100 uM after 24 hrs by MTT assay
Summary of the method: (§1)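 Human cancer lines grown in DMEM or RPMI-1640 with 10% FBS plus penicillin–streptomycin, 5% CO2, 37 °C. MTT read-out, viable-cell percentage measured at 490 nm. Doxorubicin hydrochloride as positive control.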

HeLa = test: Cytotoxicity against human HeLa cells assessed as reduction in cell viability at 100 uM after 24 hrs by MTT assay; summary of the method: as §1
HepG2 = test: Cytotoxicity against human HepG2 cells assessed as reduction in cell viability at 100 uM after 24 hrs by MTT assay; summary of the method: as §1
MCF7 = test: Cytotoxicity against human MCF7 cells assessed as reduction in cell viability at 100 uM after 24 hrs by MTT assay; summary of the method: as §1
B-cell line = test: Immunosuppressive activity in C57BL/6 mouse B cells assessed as inhibition of LPS-induced cell proliferation by MTT assay; settings: C57BL/6, B-cell
Summary of the method: (§2)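 Splenocytes from male C57BL/6 mice (6–8 weeks), red cells lysed, in RPMI 1640 with 10% FBS. 5 × 10^5 cells per well, 5% CO2, 37 °C, 24 h. Stimulated with ConA 5 μg/mL (T cells) or LPS 10 μg/mL (B cells). MTT added for 4 h, pellet dissolved in DMSO, read at 490 nm. CsA and MMF as positive controls.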

Murine T-cell line = test: Immunosuppressive activity in C57BL/6 mouse T cells assessed as inhibition of ConA-induced cell proliferation by MTT assay; settings: C57BL/6, T-cell; summary of the method: as §2

SMILES | Activity (HT-29) | Activity (HeLa) | Activity (HepG2) | Activity (MCF7) | IC50 (B-cell line) | IC50 (Murine T-cell line)
C=C[C@H]1C[N@+]2([O-])CCc3c([nH]c4ccccc34)[C@@H]2C[C@@H]1/C(=C\OC)C(=O)OC | inactive | inactive | inactive | inactive |  | 
C=C[C@@H]1CN2CC[C@@]3(C(=O)Nc4ccccc43)[C@@H]2C[C@@H]1/C(=C\OC)C(=O)OC | inactive | inactive | inactive | inactive |  | 
CC[C@@H]1CN2C=Cc3c([nH]c4ccccc34)C2=C2OC(=O)C(C=O)=C21 | inactive | inactive | inactive | inactive |  | 
C=C[C@H]1C[N@@+]2([O-])CCc3c([nH]c4ccccc34)[C@@H]2C[C@@H]1/C(=C\OC)C(=O)OC | inactive | inactive | inactive | inactive |  | 
CC[C@H]1C[N@@+]2([O-])CCc3c([nH]c4ccccc34)[C@@H]2C[C@@H]1/C(=C\OC)C(=O)OC | inactive | inactive | inactive | inactive |  | 
CC[C@@H]1CN2CCc3c([nH]c4ccccc34)[C@@H]2C[C@@H]1/C(=C\OC)C(=O)OC | inactive | inactive | inactive | inactive |  | 
CC[C@@H]1C[N@@+]2([O-])CCc3c([nH]c4ccccc34)[C@@H]2C[C@@H]1/C(=C\OC)C(=O)OC | inactive | inactive | inactive | inactive |  | 
COC(=O)[C@H]1[C@H]2C[C@H]3c4[nH]c5ccccc5c4CCN3C[C@@H]2CC[C@@H]1O [CORYNANTHEINE] | inactive | inactive | inactive | inactive | 40.5 µM | 27.6 µM
C=C[C@H]1CN2CC[C@]3(C(=O)Nc4ccccc43)[C@@H]2C[C@@H]1/C(=C\OC)C(=O)OC | inactive | inactive | inactive | inactive |  | 
C=C[C@H]1CN2CCc3c([nH]c4ccccc34)[C@@H]2C[C@@H]1/C(=C\OC)C(=O)OC | inactive | inactive | inactive | inactive | 13.5 µM | 16.8 µM
CC[C@H]1CN2CCc3c([nH]c4ccccc34)[C@@H]2C[C@@H]1/C(=C\OC)C(=O)OC (stereo in doubt; 14) | inactive | inactive | inactive | inactive |  | 
CC[C@H]1CN2CCc3c([nH]c4ccccc34)[C@@H]2C[C@@H]1/C(=C\OC)C(=O)OC (stereo in doubt; 13) | inactive | inactive | inactive | inactive |  | 
CC[C@@H]1CN2CC[C@@]3(C(=O)Nc4ccccc43)[C@@H]2C[C@@H]1/C(=C\OC)C(=O)OC | inactive | inactive | inactive | inactive |  | 
CC[C@@H]1CN2CCc3c([nH]c4ccccc34)C2=C2OC(=O)C(C(=O)OC)=C21 | inactive | inactive | inactive | inactive |  | 
CC[C@@H]1CN2CC[C@]3(C(=O)Nc4ccccc43)[C@@H]2C[C@@H]1/C(=C\OC)C(=O)OC | inactive | inactive | inactive | inactive |  | 
CC[C@@H]1C[N@+]2([O-])CCc3c([nH]c4ccccc34)[C@@H]2C[C@@H]1/C(=C\OC)C(=O)OC | inactive | inactive | inactive | inactive |  | 
